# According to ChEMBL document CHEMBL5532695, “4-Trifluoromethyl bithiazoles as broad-spectrum antimicrobial agents for virus-related bacterial infections or co-infections” (RSC Med Chem, 2024):
# Experiments:
# Escherichia coli = assay: Synergistic antibacterial activity against Escherichia coli CCUGT incubated for 18 to 24 hrs in presence of colistin by broth microdilution method; type: functional; settings: time 18-24 hrs
# rhinovirus A16 [1] = assay: microbe, parasite or virus in culture; settings: Rhinovirus A, HeLa, 48 h
# Zika virus [2] = assay: microbe, parasite or virus in culture; settings: Vero C1008, 72 h
# Pseudomonas aeruginosa = assay: Synergistic antibacterial activity against Pseudomonas aeruginosa ATCC 27853 incubated for 18 to 24 hrs in presence of colistin by broth microdilution method; type: functional; settings: time 18-24 hrs
# [3] = Cytotoxicity against african green monkey Vero E6 cells assessed as reduction in cell viability by MTT assay; type: toxicity, cell-based; settings: chlorocebus sabaeus, Vero E6 cells (Vero C1008)
# Summary of the method: (§1)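 MTT viability on HeLa or VeroE6 cells, run in parallel with the antiviral assays. CC50 from variable-slope sigmoidal dose–response regression.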
# Acinetobacter baumannii = assay: Synergistic antibacterial activity against Acinetobacter baumannii ATCC 17978 incubated for 18 to 24 hrs in presence of colistin by broth microdilution method; type: functional; settings: time 18-24 hrs
# Bacillus subtilis [4] = assay: Antibacterial activity against Bacillus subtilis ATCC 6633 assessed as reduction in microbial growth measured after 18 hrs by CLSI based broth microdilution method; type: functional
# Summary of the method: (§2)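 MIC by CLSI broth microdilution in Mueller–Hinton medium, triplicate. Inoculum 5 × 10^4 CFU per well. Compounds taken up in DMSO (50 mg mL−1 stock) and diluted in medium. Read after 18 h at 35 ± 2 °C.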
# Klebsiella pneumoniae = assay: Synergistic antibacterial activity against Klebsiella pneumoniae ATCC 13833 incubated for 18 to 24 hrs in presence of colistin by broth microdilution method; type: functional; settings: time 18-24 hrs
# Streptococcus pyogenes [5] = assay: Antibacterial activity against Streptococcus pyogenes ATCC 12344 assessed as reduction in microbial growth measured after 18 hrs by CLSI based broth microdilution method; type: functional; summary of the method: as §2
# [6] = target: Phosphatidylinositol 4-kinase beta (Homo sapiens, UniProt Q9UBF8); assay: Inhibition of recombinant full length his tagged PI4KB (unknown origin) incubated for 10 mins in presence of ATP by ADP-glo kinase assay
# enterovirus D68 [7] = assay: microbe, parasite or virus in culture; settings: Enterovirus D, HeLa, 48 h
# [8] = Cytotoxicity against human HeLa cells assessed as reduction in cell viability by MTT assay; type: toxicity, cell-based; summary of the method: as §1
# Staphylococcus aureus [9] = assay: Antibacterial activity against Staphylococcus aureus ATCC 25923 assessed as reduction in microbial growth measured after 18 hrs by CLSI based broth microdilution method; type: functional; summary of the method: as §2
# Enterococcus faecalis [10] = assay: Antibacterial activity against Enterococcus faecalis ATCC 29212 assessed as reduction in microbial growth measured after 18 hrs by CLSI based broth microdilution method; type: functional; summary of the method: as §2
# Enterococcus faecium [11] = assay: Bactericidal activity against Vancomycin resistant Enterococcus faecium SI-1831 assessed as reduction in microbial growth measured after 18 hrs by CLSI based broth microdilution method; type: functional
# Staphylococcus warneri [12] = assay: Bactericidal activity against oxacillin-resistant Staphylococcus warneri SI-5/2011 assessed as reduction in microbial growth measured after 18 hrs by CLSI based broth microdilution method; type: functional
# Bacillus subtilis [13] = assay: Bactericidal activity against Bacillus subtilis ATCC 6633 assessed as reduction in microbial growth measured after 18 hrs by CLSI based broth microdilution method; type: functional
# Summary of the method: (§3)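 MBC by CLSI broth microdilution in Mueller–Hinton medium, triplicate. Inoculum 5 × 10^4 CFU per well. Read after 18 h at 35 ± 2 °C.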
# Enterococcus faecium [14] = assay: Bactericidal activity against Vancomycin/teicoplanin resistant Enterococcus faecium SI-759 assessed as reduction in microbial growth measured after 18 hrs by CLSI based broth microdilution method; type: functional
# Staphylococcus warneri [15] = assay: Antibacterial activity against oxacillin-resistant Staphylococcus warneri SI-5/2011 assessed as reduction in microbial growth measured after 18 hrs by CLSI based broth microdilution method; type: functional
# Summary of the method: (§4)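 Gram-positive clinical isolates; compounds dissolved in DMSO (50 mg mL−1 stock) and diluted in medium; MIC by CLSI broth microdilution in Mueller–Hinton medium, inoculum 5 × 10^4 CFU per well, read after 18 h at 35 ± 2 °C; triplicate.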
# [16] = test system: Staphylococcus epidermidis; assay: Bactericidal activity against linezolid-resistant Staphylococcus epidermidis SI-1266 assessed as reduction in microbial growth measured after 18 hrs by CLSI based broth microdilution method; type: functional
# Enterococcus faecium [17] = assay: Antibacterial activity against Vancomycin/teicoplanin resistant Enterococcus faecium SI-759 assessed as reduction in microbial growth measured after 18 hrs by CLSI based broth microdilution method; type: functional; summary of the method: as §4
# Staphylococcus aureus [18] = assay: Bactericidal activity against methicillin-resistant Staphylococcus aureus ATCC 43300 assessed as reduction in microbial growth measured after 18 hrs by CLSI based broth microdilution method; type: functional
# [19] = test system: Staphylococcus haemolyticus; assay: Antibacterial activity against oxacillin-resistant Staphylococcus haemolyticus SI-6/2011 assessed as reduction in microbial growth measured after 18 hrs by CLSI based broth microdilution method; type: functional; summary of the method: as §4
# Zika virus [20] = settings: vero e6
# Staphylococcus aureus [21] = assay: Bactericidal activity against Staphylococcus aureus ATCC 25923 assessed as reduction in microbial growth measured after 18 hrs by CLSI based broth microdilution method; type: functional; summary of the method: as §3
# Enterococcus faecalis [22] = assay: Bactericidal activity against Enterococcus faecalis ATCC 29212 assessed as reduction in microbial growth measured after 18 hrs by CLSI based broth microdilution method; type: functional; summary of the method: as §3
# Streptococcus pyogenes [23] = assay: Bactericidal activity against Streptococcus pyogenes ATCC 12344 assessed as reduction in microbial growth measured after 18 hrs by CLSI based broth microdilution method; type: functional; summary of the method: as §3
# [24] = test system: Staphylococcus haemolyticus; assay: Bactericidal activity against oxacillin-resistant Staphylococcus haemolyticus SI-6/2011 assessed as reduction in microbial growth measured after 18 hrs by CLSI based broth microdilution method; type: functional
# Enterococcus faecium [25] = assay: Bactericidal activity against Vancomycin resistant Enterococcus faecium SI-3856B assessed as reduction in microbial growth measured after 18 hrs by CLSI based broth microdilution method; type: functional
# Enterococcus faecium [26] = assay: Antibacterial activity against Vancomycin resistant Enterococcus faecium SI-1831 assessed as reduction in microbial growth measured after 18 hrs by CLSI based broth microdilution method; type: functional; summary of the method: as §4
# Staphylococcus aureus [27] = assay: Antibacterial activity against methicillin-resistant Staphylococcus aureus ATCC 43300 assessed as reduction in microbial growth measured after 18 hrs by CLSI based broth microdilution method; type: functional; summary of the method: as §4
# Enterococcus faecium [28] = assay: Antibacterial activity against Vancomycin resistant Enterococcus faecium SI-3856B assessed as reduction in microbial growth measured after 18 hrs by CLSI based broth microdilution method; type: functional; summary of the method: as §4
# [29] = test system: Staphylococcus epidermidis; assay: Antibacterial activity against linezolid-resistant Staphylococcus epidermidis SI-1266 assessed as reduction in microbial growth measured after 18 hrs by CLSI based broth microdilution method; type: functional; summary of the method: as §4
# rhinovirus A16 [30] = settings: hela
# enterovirus D68 [31] = settings: hela
# Phosphatidylinositol 4-kinase beta, sequence (Q9UBF8 whole entry): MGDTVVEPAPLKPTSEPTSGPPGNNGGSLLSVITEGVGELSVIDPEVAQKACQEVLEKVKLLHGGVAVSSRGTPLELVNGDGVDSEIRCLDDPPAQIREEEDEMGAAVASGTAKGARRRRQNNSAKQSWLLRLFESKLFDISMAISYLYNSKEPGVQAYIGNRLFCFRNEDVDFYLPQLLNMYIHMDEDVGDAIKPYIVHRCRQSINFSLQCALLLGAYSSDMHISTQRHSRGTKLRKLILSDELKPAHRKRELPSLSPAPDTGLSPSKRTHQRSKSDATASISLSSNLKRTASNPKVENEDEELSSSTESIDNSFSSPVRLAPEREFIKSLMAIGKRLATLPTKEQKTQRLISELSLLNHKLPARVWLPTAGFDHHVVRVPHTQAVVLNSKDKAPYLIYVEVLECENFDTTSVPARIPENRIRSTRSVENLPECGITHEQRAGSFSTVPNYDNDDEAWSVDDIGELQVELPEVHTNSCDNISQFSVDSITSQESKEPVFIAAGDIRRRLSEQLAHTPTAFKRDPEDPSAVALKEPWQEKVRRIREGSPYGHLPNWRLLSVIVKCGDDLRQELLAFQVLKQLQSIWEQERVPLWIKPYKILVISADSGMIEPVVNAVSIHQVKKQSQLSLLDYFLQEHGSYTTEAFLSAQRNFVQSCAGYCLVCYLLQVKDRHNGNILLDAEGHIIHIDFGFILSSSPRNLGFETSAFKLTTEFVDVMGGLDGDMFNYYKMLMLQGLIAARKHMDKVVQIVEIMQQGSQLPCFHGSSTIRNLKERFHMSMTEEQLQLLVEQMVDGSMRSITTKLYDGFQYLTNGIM
Compound,MAC (Escherichia coli),IC50 (rhinovirus A16 [1]),MAC (Pseudomonas aeruginosa),CC50 [3],MAC (Acinetobacter baumannii),MIC (Bacillus subtilis [4]),MAC (Klebsiella pneumoniae),MIC (Streptococcus pyogenes [5]),IC50 [6],IC50 (enterovirus D68 [7]),CC50 [8],MIC (Staphylococcus aureus [9]),MIC (Enterococcus faecalis [10]),MBC (Enterococcus faecium [11]),MBC (Staphylococcus warneri [12]),MBC (Bacillus subtilis [13]),IC50 (Zika virus [20]),MBC (Streptococcus pyogenes [23]),IC50 (rhinovirus A16 [30]),IC50 (enterovirus D68 [31]),also measured
CC(C)(C)C(=O)Nc1nc(C(F)(F)F)c(-c2c[nH]c(Nc3cccc(C(F)(F)F)c3)n2)s1,32 µg/mL,10.4 µM,>64 µg/mL,> 50 µM,16 µg/mL,> 32 µg/mL,>64 µg/mL,> 32 µg/mL,Not Active,5.74 µM,> 50 µM,> 32 µg/mL,> 32 µg/mL,,,,,,,,IC50 (Zika virus [2]): 8.52 µM
CC(C)(C)C(=O)Nc1nc(C(F)(F)F)c(-c2csc(Nc3cc(C(=O)O)cc(C(F)(F)F)c3)n2)s1,>64 µg/mL,9.52 µM,>64 µg/mL,> 50 µM,>64 µg/mL,16 µg/mL,>64 µg/mL,4 µg/mL,,4.18 µM,> 50 µM,16 µg/mL,32 µg/mL,> 64 µg/mL,> 64 µg/mL,16 µg/mL,Not Active,4 µg/mL,,,MBC (Enterococcus faecium [14]): > 64 µg/mL; MIC (Staphylococcus warneri [15]): 16 µg/mL; MBC [16]: 64 µg/mL; MIC (Enterococcus faecium [17]): 16 µg/mL; MBC (Staphylococcus aureus [18]): > 64 µg/mL; MIC [19]: 16 µg/mL; MBC (Staphylococcus aureus [21]): < 32 µg/mL; MBC (Enterococcus faecalis [22]): > 32 µg/mL; MBC [24]: > 64 µg/mL; MBC (Enterococcus faecium [25]): > 64 µg/mL; MIC (Enterococcus faecium [26]): 16 µg/mL; MIC (Staphylococcus aureus [27]): 8 µg/mL; MIC (Enterococcus faecium [28]): 32 µg/mL; MIC [29]: 16 µg/mL
O=C(Nc1nc(C(F)(F)F)c(-c2csc(Nc3ccc(O)c(C(=O)O)c3)n2)s1)c1ccccc1,>64 µg/mL,,>64 µg/mL,> 50 µM,>64 µg/mL,16 µg/mL,>64 µg/mL,4 µg/mL,Not Active,,> 50 µM,16 µg/mL,16 µg/mL,> 64 µg/mL,64 µg/mL,> 32 µg/mL,Not Active,32 µg/mL,Not Active,Not Active,MBC (Enterococcus faecium [14]): 64 µg/mL; MIC (Staphylococcus warneri [15]): 64 µg/mL; MBC [16]: 64 µg/mL; MIC (Enterococcus faecium [17]): 16 µg/mL; MBC (Staphylococcus aureus [18]): > 64 µg/mL; MIC [19]: 32 µg/mL; MBC (Staphylococcus aureus [21]): 32 µg/mL; MBC (Enterococcus faecalis [22]): > 32 µg/mL; MBC [24]: 64 µg/mL; MBC (Enterococcus faecium [25]): > 64 µg/mL; MIC (Enterococcus faecium [26]): 32 µg/mL; MIC (Staphylococcus aureus [27]): 32 µg/mL; MIC (Enterococcus faecium [28]): 32 µg/mL; MIC [29]: 32 µg/mL
CC(C)(C)C(=O)Nc1nc(C(F)(F)F)c(-c2csc(Nc3cc(C(=O)O)cc(C(=O)O)c3)n2)s1,>64 µg/mL,,>64 µg/mL,> 50 µM,>64 µg/mL,> 32 µg/mL,>64 µg/mL,> 32 µg/mL,Not Active,12.3 µM,> 50 µM,> 32 µg/mL,> 32 µg/mL,,,,Not Active,,Not Active,,
COC(=O)c1cc(Nc2nc(-c3sc(NC(=O)c4ccccc4)nc3C(F)(F)F)cs2)cc(C(F)(F)F)c1,>64 µg/mL,2.44 µM,>64 µg/mL,> 50 µM,>64 µg/mL,> 32 µg/mL,>64 µg/mL,> 32 µg/mL,Not Active,,22.9 µM,> 32 µg/mL,> 32 µg/mL,,,,Not Active,,,Not Active,
CC(C)(C)C(=O)Nc1nc(C(F)(F)F)c(-c2csc(Nc3ccc(O)c(C(=O)O)c3)n2)s1,>64 µg/mL,9.77 µM,>64 µg/mL,> 50 µM,>64 µg/mL,32 µg/mL,>64 µg/mL,16 µg/mL,,10 µM,> 50 µM,> 32 µg/mL,> 32 µg/mL,,,> 32 µg/mL,Not Active,> 32 µg/mL,,,
O=C(O)c1cc(Nc2nc(-c3sc(NC(=O)c4ccccc4)nc3C(F)(F)F)cs2)cc(C(F)(F)F)c1,>64 µg/mL,,>64 µg/mL,> 50 µM,>64 µg/mL,4 µg/mL,>64 µg/mL,2 µg/mL,,,> 50 µM,> 32 µg/mL,2 µg/mL,> 64 µg/mL,> 64 µg/mL,32 µg/mL,Not Active,> 32 µg/mL,Not Active,Not Active,MBC (Enterococcus faecium [14]): > 64 µg/mL; MIC (Staphylococcus warneri [15]): > 64 µg/mL; MBC [16]: > 64 µg/mL; MIC (Enterococcus faecium [17]): 64 µg/mL; MBC (Staphylococcus aureus [18]): > 64 µg/mL; MIC [19]: 32 µg/mL; MBC (Enterococcus faecalis [22]): > 32 µg/mL; MBC [24]: > 64 µg/mL; MBC (Enterococcus faecium [25]): > 64 µg/mL; MIC (Enterococcus faecium [26]): > 64 µg/mL; MIC (Staphylococcus aureus [27]): > 64 µg/mL; MIC (Enterococcus faecium [28]): > 64 µg/mL; MIC [29]: 32 µg/mL
O=C(O)c1cc(Nc2nc(-c3sc(NC(=O)c4ccccc4)nc3C(F)(F)F)cs2)cc(C(=O)O)c1,>64 µg/mL,,>64 µg/mL,> 50 µM,>64 µg/mL,> 32 µg/mL,>64 µg/mL,> 32 µg/mL,Not Active,,> 50 µM,> 32 µg/mL,> 32 µg/mL,,,,Not Active,,Not Active,Not Active,
COC(=O)c1cc(Nc2nc(-c3sc(NC(=O)C(C)(C)C)nc3C(F)(F)F)cs2)cc(C(F)(F)F)c1,>64 µg/mL,0.25 µM,>64 µg/mL,> 50 µM,>64 µg/mL,> 32 µg/mL,>64 µg/mL,> 32 µg/mL,Not Active,2.01 µM,47.3 µM,> 32 µg/mL,> 32 µg/mL,,,,,,,,IC50 (Zika virus [2]): 6.13 µM
